Source: PubChem (Sanford-Burnham Center for Chemical Genomics)
STEP block: STEP (human) phosphatase inhibition. 360,000 compounds, 0.25% hits. P54829. inhibition, % at 20 µM. AID 588621. recombinant STEP, OMFP fluorogenic substrate, fluorescence;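 active = inhibition at 20 µM, scaled per plate between control wells, above about 37%, limit read from the data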;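 note: 0% = DMSO with enzyme and substrate and 100% = substrate only without enzyme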
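Assay system: isolated STEP enzyme. Buffer or medium: pH 6.0 Bis-Tris with DTT and Tween 20. Also added: fluorogenic phosphatase substrate OMFP at 25 µM final. Dosing: 20 µM, 1% DMSO. Timing: 20 min reaction, room temperature, in the dark. Measured by: fluorescence intensity, excitation 480 nm, emission 540 nm. Evaluation: normalized % inhibition.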
Rpn11 block: inhibitors of human proteasome Rpn11 | O00487 | human 26S proteasome, Ub4-pepOG fluorescence polarization; 20S core pre-blocked with epoxomicin | inhibition, % at 20 µM | 360,000 compounds, 0.59% hits | AID 588493;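 active = inhibition at 20 µM, scaled to each plate's controls, above about 33%, limit read from the data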
SUMO1 PPI mod: modulators of human SUMO1-mediated protein-protein interactions; inhibition, % at 20 µM; 360,000 compounds, 0.33% hits; AID 602429; SUMO1 binding to a labelled peptide, TR-FRET, 1 h; P63165; in the data active = inhibition above about 37%
LMPTP inh: blocks human LMPTP phosphatase; 360,000 compounds, 0.22% hits; P24666; inhibition, % at 20 µM; recombinant LMPTP-A, OMFP fluorogenic substrate, fluorescence intensity;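 active = compounds that cut the enzyme signal by at least half of the control window in the single-dose screen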;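 note: plate controls were DMSO wells with enzyme plus substrate for no effect and substrate without enzyme for full effect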
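Test system – LMPTP-A phosphatase enzyme · Quantity – 0.625 nM LMPTP-A final · Reagent – OMFP substrate, 400 µM final · Dosing – one test concentration per compound, 20 µM, with 3% DMSO overall · Timing – 50 min enzyme reaction at room temperature, protected from light · Detection – fluorescence intensity · Controls – substrate-only low control, DMSO enzyme-plus-substrate high control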
DNMT1 inh: inhibitors of human DNMT1; inhibition (reported as % activation of signal), % at 10 µM; AID 588458; DNMT1 molecular beacon, Hinp1I cleavage, fluorescence; P26358; 360,000 compounds, 0.83% hits; in the data active = inhibition above about 50%
Target sequence (P26358 504-1616 limits assumed): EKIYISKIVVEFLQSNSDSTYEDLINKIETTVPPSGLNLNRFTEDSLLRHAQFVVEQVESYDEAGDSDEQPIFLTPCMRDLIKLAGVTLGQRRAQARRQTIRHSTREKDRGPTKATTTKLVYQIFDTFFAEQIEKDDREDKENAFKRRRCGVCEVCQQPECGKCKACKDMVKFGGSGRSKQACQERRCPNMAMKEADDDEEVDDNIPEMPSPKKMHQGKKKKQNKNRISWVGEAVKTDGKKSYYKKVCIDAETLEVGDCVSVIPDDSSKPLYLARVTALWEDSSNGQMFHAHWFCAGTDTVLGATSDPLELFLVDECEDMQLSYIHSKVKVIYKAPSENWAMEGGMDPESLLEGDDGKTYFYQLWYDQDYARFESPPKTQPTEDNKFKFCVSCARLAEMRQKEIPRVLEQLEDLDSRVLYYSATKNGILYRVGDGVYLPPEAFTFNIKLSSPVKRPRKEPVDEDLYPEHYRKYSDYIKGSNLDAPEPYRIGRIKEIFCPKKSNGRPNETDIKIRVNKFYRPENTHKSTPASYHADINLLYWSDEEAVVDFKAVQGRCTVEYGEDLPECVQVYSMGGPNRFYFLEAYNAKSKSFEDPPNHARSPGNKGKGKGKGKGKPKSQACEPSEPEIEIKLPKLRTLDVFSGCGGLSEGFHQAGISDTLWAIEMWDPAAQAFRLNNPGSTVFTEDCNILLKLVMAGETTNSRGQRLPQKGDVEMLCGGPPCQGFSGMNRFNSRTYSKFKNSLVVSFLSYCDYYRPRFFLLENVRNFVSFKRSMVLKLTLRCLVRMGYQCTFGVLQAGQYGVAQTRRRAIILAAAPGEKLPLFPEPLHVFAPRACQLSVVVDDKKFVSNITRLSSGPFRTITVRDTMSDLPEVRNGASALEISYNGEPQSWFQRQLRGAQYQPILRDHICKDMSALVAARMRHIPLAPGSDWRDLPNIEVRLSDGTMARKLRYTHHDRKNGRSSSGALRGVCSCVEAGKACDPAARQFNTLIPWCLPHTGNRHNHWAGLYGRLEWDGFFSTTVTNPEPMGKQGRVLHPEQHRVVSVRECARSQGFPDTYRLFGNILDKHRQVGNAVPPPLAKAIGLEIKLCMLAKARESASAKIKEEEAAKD
Scp-1 inhibitor: Scp-1 (human) phosphatase inhibition; inhibition, % at 20 µM; 340,000 compounds, 0.88% hits; Recombinant Scp1, phosphopeptide, malachite green phosphate absorbance; AID 493091; Q9GZU7;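 active = inhibition above about 50% at 20 µM, limit read from the data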;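 note: plate controls were DMSO wells with enzyme for no effect and wells lacking enzyme for full effect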
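Test system: SCP-1 phosphatase catalytic domain, residues 76-261; measured by: colorimetric phosphate reagent with accelerator and stabiliser, absorbance at 630 nm; timing: enzyme reaction 45 min at room temperature, colour 5 min, stabilisation 30 min; also added: Phosphorylated 17-residue peptide substrate; compound dosing: one concentration, 20 µM, with 1.0% DMSO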
An asterisk follows results filed as active; / = no result shown. Compounds with a hit are over-represented: about 2.3% of the library has one in this group of screens.

SMILES	STEP block	Rpn11 block	SUMO1 PPI mod	LMPTP inh	DNMT1 inh	Scp-1 inhibitor
CCOc1ccc(NC2=CC(=O)C(=O)c3ccccc32)cc1	20	-13	-19	5	31	57*
Nc1cc2[nH]c(=O)c3ccccc3c2cc1[N+](=O)[O-]	1	-12	50*	3	0	-5
COc1ccc(/C=C(\C#N)C(=O)Nc2cccnc2)cc1	0	1	-19	-2	5	-1
CCOc1cc(/C=N/Nc2ccc(S(=O)(=O)Nc3ccccc3C(=O)O)cc2[N+](=O)[O-])cc(Cl)c1O	3	4	66*	24	-19	/
COc1ccc(NC(=O)Cn2ncc(Cl)c(Cl)c2=O)cc1S(=O)(=O)N1CCOCC1	4	-26	0	5	15	99*
CCC(CC)c1nnc(NC(=O)CSCC(=O)Nc2cc(C)on2)s1	0	5	7	0	2	-1
COC(=O)[C@]12CCCCC=C1N(Cc1cccc3ccccc13)C(=O)[C@H](CC(=O)NCC1CCCCC1)C2	/	/	3	5	/	/
CC1(C)NC(=O)N(CC(O)CN(c2ccccc2)S(=O)(=O)c2ccccc2[N+](=O)[O-])C1=O (stereo unspecified)	-2	1	-8	0	2	-5
O=C(O)c1cc(-c2cccs2)nn1-c1cccc(Cl)c1	-1	3	13	-1	1	4
CCc1ccc(CNC(=O)Cc2ccc(NC(=O)C3=C(C)OCCS3)cc2)cc1	2	-8	2	6	48	85*
CC(C)c1ccc(CNCCCSc2ncccn2)cc1	-1	-5	-6	-2	-2	-8
Cc1cc(=O)oc2c3c(cc(OCC(=O)N[C@@H](Cc4ccccc4)C(=O)O)c12)OC(C)(C)CC3	-2	-1	1	-1	0	-4
O=C(CC1SC(=NCc2ccccc2)NC1=O)Nc1ccccc1 (stereo unspecified)	0	5	1	1	5	7
CCOC(=O)/C=c1\s/c(=C\c2ccc(C)cc2)c(=O)n1CC(=O)NCc1ccco1	2	6	-3	1	19	-11
O=C(O)[C@@H]1[C@H]2C[C@H]3c4[nH]c5ccccc5c4CCN3C[C@@H]2CC[C@@H]1O	-2	-74	25	60*	21	-9
O=C(Cc1cccs1)Nc1ccc(-c2nnn(CC(=O)N3CCOCC3)n2)cc1	/	/	/	/	/	79*
COc1ccccc1-c1noc(CCC(=O)NC2CCCC2)n1	5	-13	-1	0	-2	-5
Cc1cn2c(=O)c(C(=O)N3CCN(c4ccccc4F)CC3)cnc2s1	0	-1	-4	0	2	4
CCOc1ccc(OCC)c(S(=O)(=O)NCCOC23CC4CC(CC(C4)C2)C3)c1	2	4	-4	3	0	-18
Cc1c2cc(O)c(=O)cc-2oc2cc(O)c(O)cc12	-54	-211	23	80*	186*	71*
O=C1N=C(c2ccccc2)C(c2ccccc2)N1 (stereo unspecified)	2	0	1	-1	0	-18
CCn1cc(C(=O)O)c(=O)c2cc(F)c(N3CCN(C(=S)NC(=O)c4ccccc4Br)CC3)cc21	0	-1	36	68*	0	-10
O=C(O)c1cc(-c2ccc(/C=C3/SC(=S)N(Cc4ccccc4)C3=O)o2)ccc1Cl	-22	/	36	71*	83*	57*
COc1ccc(N2CCN(S(=O)(=O)c3ccc(C(=O)NC4CCCC4)cc3)CC2)cc1	-3	-2	51*	-2	9	-2
CCn1c(SC(C)C(=O)O)nc2sc3c(c2c1=O)CCC3 (stereo unspecified)	10	-13	13	15	90*	78*
SMILES	STEP block	Rpn11 block	SUMO1 PPI mod	LMPTP inh	DNMT1 inh	Scp-1 inhibitor
Cc1[nH]c2ccccc2c1C(=O)C(=O)NCc1ccncc1	-4	8	4	-1	1	-7
Cc1cc(O)c(C=O)c2c1C(=O)Oc1c(CO)c(O)c3c(c1O2)C(O)OC3=O (stereo unspecified)	46*	/	103*	57*	57*	77*
Oc1ccc(C[C@H]2CNC(=S)N2C[C@H]2CCCN2C[C@H](Cc2ccccc2)N2C[C@H](Cc3ccc(O)cc3)N(CCc3ccccc3)C2=S)cc1	0	-6	10	5	-43	/
CCOc1ccc(N2CC(C(=O)Nc3nnc(Cc4ccccc4)s3)CC2=O)cc1 (stereo unspecified)	1	3	0	0	-2	-5
CCn1c(SCC(=O)c2ccc(Cl)cc2)nnc1-c1ccoc1C	1	-5	39*	-1	0	-2
Oc1c(C(Nc2nc3ccccc3s2)c2ccco2)ccc2cccnc12 (stereo unspecified)	-1	30	49*	4	-9	-5
O=c1c2c3c(sc2nc2n1CCCCC2)CCC3	4	2	5	-2	5	-7
CC(=Cc1ccccc1)C=C1SC(=S)N(CCCC(=O)Nc2ccc(C(=O)O)c(O)c2)C1=O	6	15	-1	45	71*	/
CC1(C)CC(N2CCN(Cc3ccccc3)CC2)=CC(=[N+]2CCCCC2)C1	1	-2	1	2	1	106*
COc1ccccc1NC(=O)c1cccc(S(=O)(=O)N2CCOCC2)c1	0	-6	-3	0	-3	-7
CCSc1ccc2cc(OC)ccc2[n+]1CC	1	4	-3	-1	0	-2
O=[N+]([O-])c1ccc(/C=N/Nc2nc(N3CCCCC3)nc(N3CCCCC3)n2)cc1	0	1	-16	4	-1	3
CC(=O)C1=CCC(c2ccccc2)N(S(=O)(=O)c2ccc(Cl)cc2)C1 (stereo unspecified)	2	-6	6	1	-3	/
CCC(C)NC(=O)CSc1nc2cc3c(cc2c(=O)n1Cc1ccco1)OCO3 (stereo unspecified)	-1	-9	42*	-1	14	-5
O=C(NC1CCSc2ccccc21)c1cccc([N+](=O)[O-])c1 (stereo unspecified)	-1	-5	-19	0	-1	1
Cc1cc(C)c(NS(=O)(=O)c2ccc3c(c2)oc(=O)n3C)c(C)c1	2	1	1	-1	6	/
Cc1cc(N2CCN(S(=O)(=O)c3ccc(Cl)c(Cl)c3)CC2)c2ccccc2n1	3	-4	7	55*	-2	6
CCCCn1c(N)c(N(CC(C)C)C(=O)c2cc3ccccc3cc2OC)c(=O)[nH]c1=O	-2	-2	-3	-1	-2	-7
